Measurements reported in paper PMC8367020 (Journal of the American Chemical Society, 2021).
Where “and” joins values, the source holds several entries; their conditions need not be identical. Equal entries are not always repeated. Where two headings read alike, the source gives them in different places. Marks after values point to notes of the source that are not given here. Values belong to the molecule of their own block, whether it stands above or below them.

Columns and labels:
[1] = biological target: T1, hOAT (Homo sapiens, UniProt P04181); test: 48-hour time-dependent dialysis of inactivated hOAT; assay type: biochemical; conditions: 48-hour dialysis against buffer with excess PLP and α-KG
T1 sequence (P04181 26-439): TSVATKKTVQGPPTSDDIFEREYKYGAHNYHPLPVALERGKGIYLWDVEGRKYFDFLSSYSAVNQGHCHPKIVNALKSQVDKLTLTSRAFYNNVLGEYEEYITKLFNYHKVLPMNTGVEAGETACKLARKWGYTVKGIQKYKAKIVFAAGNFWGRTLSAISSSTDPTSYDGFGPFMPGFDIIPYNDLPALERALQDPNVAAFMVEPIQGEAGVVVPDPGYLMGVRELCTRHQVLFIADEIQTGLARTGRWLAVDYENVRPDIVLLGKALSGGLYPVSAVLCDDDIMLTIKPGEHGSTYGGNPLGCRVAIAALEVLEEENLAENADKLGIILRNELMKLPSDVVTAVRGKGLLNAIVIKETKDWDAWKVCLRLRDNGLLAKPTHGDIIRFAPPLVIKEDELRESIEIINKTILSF

[2] = biological target: T1, hOAT; test: Partition ratio determination with hOAT; assay type: biochemical; conditions: in the presence of α-KG, partition ratio = turnover number −1
[3] = biological target: T1, hOAT; test: Time-dependent inactivation kinetics of hOAT; assay type: biochemical
[4] = tested on: alanine aminotransferase (Ala-AT); test: Inhibition of Ala-AT; assay type: biochemical; conditions: at concentrations up to 10 mM
[5] = tested on: aspartate aminotransferase (Asp-AT); test: Inhibition of Asp-AT; assay type: biochemical; conditions: at concentrations up to 10 mM
[6] = biological target: T1, hOAT; test: Stopped-flow transient-state spectrophotometry of hOAT reacting with 6; assay type: biochemical
In short: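 Stopped-flow at 10 °C. hOAT (6.94 µM final) was mixed with the test compound (e.g. 1040 µM final; several concentrations). CCD absorbance at 250–800 nm over 0.0137–9843 s came from spliced, averaged short- and long-time datasets, deconvolved by SVD. The 420 nm traces were fitted to three exponentials, and first-phase kobs was fitted against concentration. Quinonoid accumulation assumed ε ~30 mM−1cm−1.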

[7] = biological target: T1, hOAT; test: Denaturing intact protein mass spectrometry of hOAT inactivated by 6; assay type: binding
In short: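 Intact hOAT fully inactivated by the test compound was analysed by denaturing intact-protein mass spectrometry, with untreated hOAT run alongside as a control. The added mass was read as the shift from the unmodified protein and compared with theoretical adduct masses.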

[8] = biological target: T1, hOAT; conditions: cited from earlier work
[9] = tested on: aspartate aminotransferase (Asp-AT); conditions: up to 4 mM; cited from earlier work
[10] = biological target: T2, GABA-AT (Sus scrofa, UniProt P80147); test: Reversible inhibition of GABA-AT; assay type: biochemical; conditions: Ki = IC50/(1+[S]/Km)
[11] = biological target: T2, GABA-AT; conditions: cited from earlier work
[12] = tested on: human-derived HCC mouse model; conditions: 0.1 and 1.0 mg/kg; po; cited from earlier work
[13] = tested on: alanine aminotransferase (Ala-AT); conditions: up to 4 mM; cited from earlier work
[14] = biological target: T1, hOAT; conditions: cited from earlier work; remark: listed apart in the source
[15] = biological target: T1, hOAT; conditions: cited from earlier work; remark: listed apart in the source
[16] = hOAT inactivation, mean and standard error

T2 sequence (P80147 29-500): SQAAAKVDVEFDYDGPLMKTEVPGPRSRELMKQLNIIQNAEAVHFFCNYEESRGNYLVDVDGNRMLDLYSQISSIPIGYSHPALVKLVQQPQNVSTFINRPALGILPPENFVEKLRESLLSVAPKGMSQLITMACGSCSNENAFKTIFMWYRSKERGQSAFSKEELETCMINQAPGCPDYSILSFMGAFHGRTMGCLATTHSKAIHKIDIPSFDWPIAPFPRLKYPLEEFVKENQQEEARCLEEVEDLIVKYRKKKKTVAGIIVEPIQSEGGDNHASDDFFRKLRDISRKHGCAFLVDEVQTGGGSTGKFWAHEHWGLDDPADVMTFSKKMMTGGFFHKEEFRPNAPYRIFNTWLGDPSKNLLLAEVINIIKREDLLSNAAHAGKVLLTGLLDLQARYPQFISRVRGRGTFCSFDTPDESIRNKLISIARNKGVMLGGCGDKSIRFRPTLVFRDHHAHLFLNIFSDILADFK

residual activity of hOAT after dialysis [1]: unchanged | Partition ratio [2]: 34 and 34 ± 0 | Ki [3]: 0.06 ± 0.03 mM | kinact/KI [3]: 21.7 M⁻¹ s⁻¹ | improvement in inactivation efficiency (kinact/KI) ([3]; 6 versus 4, hOAT): 400 fold | inhibition of Ala-AT [4]: did not show noticeable inhibition | inhibition of Asp-AT [5]: did not show noticeable inhibition | rate of quinonoid decay [6]: 0.09 s⁻¹ | rate of second external aldimine formation (bimolecular) ([6]; 420 nm): 6200 M⁻¹ s⁻¹ | rate constant of final phase ([6]; external aldimine decay with increase at ~275 nm): 0.007 s⁻¹ | rate of quinonoid species accumulation ([6]; ~560 nm): 0.4 s⁻¹ | hOAT in apo-enzyme state ([7]; denaturing MS conditions at pH 2.5): approximately 84% | hOAT covalently modified ([7]; denaturing MS, hOAT fully inactivated by 6, mass increase 370.07 Da): ~ 16%
Structure (SMILES): N[C@H]1C=C(C(=O)O)CC1(F)F [Compound 6, (S)-3-amino-4,4-difluorocyclopent-1-enecarboxylic acid]

Structure (SMILES): N[C@H]1C=C(C(=O)O)CCC1(F)F [Compound 2, (S)-3-amino-4,4-difluorocyclohex-1-enecarboxylic acid, reference compound]
improvement in inactivation efficiency (kinact/KI) against hOAT compared to 1 ([8]; versus compound 1): 23 fold

Ki [3]: 4 ± 1 mM
Structure (SMILES): N[C@H]1C[C@@H](C(=O)O)CC1(F)F [Compound 4, (1R,4S)-4-amino-3,3-difluorocyclopentanecarboxylic acid]
Ki ([8]; hOAT inactivation): 7.8 mM

Structure (SMILES): N[C@H]1C[C@@H](C(=O)O)CC1=C(C(F)(F)F)C(F)(F)F [Compound 1, (1S,3S)-3-amino-4-(hexafluoropropan-2-ylidenyl)cyclopentane-1-carboxylic acid]
kinact/KI ([3]; hOAT inactivation efficiency): 16.7 ± 6.7 M⁻¹ s⁻¹ | Ki [3, 16]: 0.09 ± 0.03 mM | kinact [3, 16]: 0.09 ± 0.01 min⁻¹ | inhibition of Asp-AT [9]: no inhibition | Ki [10]: 5.2 ± 0.6 mM | Ki ([11]; GABA-AT, weak reversible inhibition): 4.2 mM | inhibition of GABA-AT (in words) ([11]; preliminary screening): millimolar reversible inhibition | serum AFP levels [12]: remarkably decreased | tumor growth [12]: inhibited tumor growth | inhibition of Ala-AT [13]: no inhibition | Fluoride ion release [14]: 79 ± 2^b eq. | Partition ratio [15]: 12 ± 1^b
